Target: T1, Protein cereblon/3-hydroxy-3-methylglutaryl-coenzyme A reductase (Cricetulus griseus, UniProt P00347+G3H338)
T1 sequence (P00347 whole entry): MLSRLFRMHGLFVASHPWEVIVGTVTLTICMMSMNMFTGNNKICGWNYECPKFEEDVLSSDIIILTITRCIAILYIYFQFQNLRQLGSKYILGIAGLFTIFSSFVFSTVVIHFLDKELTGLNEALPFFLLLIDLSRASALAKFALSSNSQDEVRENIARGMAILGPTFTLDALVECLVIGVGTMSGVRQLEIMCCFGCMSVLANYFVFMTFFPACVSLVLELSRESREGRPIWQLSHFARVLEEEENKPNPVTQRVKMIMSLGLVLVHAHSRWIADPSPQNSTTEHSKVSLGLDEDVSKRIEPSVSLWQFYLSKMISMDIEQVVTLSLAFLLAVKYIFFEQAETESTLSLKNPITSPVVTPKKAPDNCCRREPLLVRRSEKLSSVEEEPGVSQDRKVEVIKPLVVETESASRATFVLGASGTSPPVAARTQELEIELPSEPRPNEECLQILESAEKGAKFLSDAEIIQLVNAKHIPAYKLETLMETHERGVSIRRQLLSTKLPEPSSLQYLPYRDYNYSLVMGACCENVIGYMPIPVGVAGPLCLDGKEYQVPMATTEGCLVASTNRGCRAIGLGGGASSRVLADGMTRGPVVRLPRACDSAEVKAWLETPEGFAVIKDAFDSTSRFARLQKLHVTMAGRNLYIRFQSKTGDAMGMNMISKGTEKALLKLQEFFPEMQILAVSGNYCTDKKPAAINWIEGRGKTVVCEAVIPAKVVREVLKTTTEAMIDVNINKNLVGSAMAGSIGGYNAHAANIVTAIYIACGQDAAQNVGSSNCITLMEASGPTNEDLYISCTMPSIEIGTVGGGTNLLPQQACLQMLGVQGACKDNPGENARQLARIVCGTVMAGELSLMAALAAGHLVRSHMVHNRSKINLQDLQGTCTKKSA
T1 sequence (G3H338 whole entry): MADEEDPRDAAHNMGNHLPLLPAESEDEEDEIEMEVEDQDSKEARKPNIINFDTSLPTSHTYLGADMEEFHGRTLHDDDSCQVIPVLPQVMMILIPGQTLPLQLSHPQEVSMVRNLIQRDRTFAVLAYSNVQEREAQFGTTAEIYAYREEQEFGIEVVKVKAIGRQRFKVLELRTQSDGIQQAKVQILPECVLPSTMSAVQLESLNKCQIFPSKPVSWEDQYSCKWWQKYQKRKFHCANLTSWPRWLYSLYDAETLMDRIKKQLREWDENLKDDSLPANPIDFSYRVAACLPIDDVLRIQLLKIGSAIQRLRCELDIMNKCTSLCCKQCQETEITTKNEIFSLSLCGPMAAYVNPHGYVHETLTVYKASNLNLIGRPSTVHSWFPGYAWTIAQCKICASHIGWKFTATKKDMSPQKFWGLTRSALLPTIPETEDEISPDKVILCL
Experiment: Protac activity at CRBN/HMGCR in Insig-1/Insig-2 deficient Chinese hamster SRD15 cells assessed as induction of HMGCR degradation after 16 hrs by immunoblotting analysis
Outline: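 SRD15 cells treated with compound at varying concentrations for 16 h, final DMSO ≤0.1%; RIPA lysates (Lowry protein) immunoblotted for HMGCR, densitometry normalized to actin, DMSO set to 1; DC50 = concentration giving 50% loss versus DMSO, fitted to dose-response curve, mean of 3 independent experiments.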

DC50 [nM] | Structure (SMILES)
600 | CC(C)c1c(C(=O)Nc2ccccc2)c(-c2cccc(OCCCc3cn(CCCCCCCOCCCc4cccc5c4CN(C4CCC(=O)NC4=O)C5=O)nn3)c2)c(-c2ccc(F)cc2)n1CC[C@@H](O)C[C@@H](O)CC(=O)O (stereo partly specified)
> 3000 | CC(C)c1c(C(=O)Nc2ccccc2)c(-c2cccc(OCCCc3cn(CCCOCC#Cc4cccc5c4CN(C4CCC(=O)NC4=O)C5=O)nn3)c2)c(-c2ccc(F)cc2)n1CC[C@@H](O)C[C@@H](O)CC(=O)O (stereo partly specified)
300 | CC(C)c1c(C(=O)Nc2ccccc2)c(-c2cccc(OCCCc3cn(CCCCCOCC#Cc4cccc5c4CN(C4CCC(=O)NC4=O)C5=O)nn3)c2)c(-c2ccc(F)cc2)n1CC[C@@H](O)C[C@@H](O)CC(=O)O (stereo partly specified)
200 | CC(C)c1c(C(=O)Nc2ccccc2)c(-c2cccc(OCCCc3cn(CCCCCCOCC#Cc4cccc5c4CN(C4CCC(=O)NC4=O)C5=O)nn3)c2)c(-c2ccc(F)cc2)n1CC[C@@H](O)C[C@@H](O)CC(=O)O (stereo partly specified)
> 3000 | CC(C)c1c(C(=O)Nc2ccccc2)c(-c2cccc(OCCCCc3cn(CCOCCOCCOCCNc4cccc5c4C(=O)N(C4CCC(=O)NC4=O)C5=O)nn3)c2)c(-c2ccc(F)cc2)n1CC[C@@H](O)C[C@@H](O)CC(=O)O (stereo partly specified)
> 3000 | CC(C)c1c(C(=O)Nc2ccccc2)c(-c2cccc(OCCCc3cn(CCOCCCc4cccc5c4CN(C4CCC(=O)NC4=O)C5=O)nn3)c2)c(-c2ccc(F)cc2)n1CC[C@@H](O)C[C@@H](O)CC(=O)O (stereo partly specified)
200 | CC(C)c1c(C(=O)Nc2ccccc2)c(-c2cccc(OCCCc3cn(CCOCCOCCOCCOCCOCCNc4cccc5c4C(=O)N(C4CCC(=O)NC4=O)C5=O)nn3)c2)c(-c2ccc(F)cc2)n1CC[C@@H](O)C[C@@H](O)CC(=O)O (stereo partly specified)
500 | CC(C)c1c(C(=O)Nc2ccccc2)c(-c2cccc(OCCCc3cn(CCCCCCOCCCc4cccc5c4CN(C4CCC(=O)NC4=O)C5=O)nn3)c2)c(-c2ccc(F)cc2)n1CC[C@@H](O)C[C@@H](O)CC(=O)O (stereo partly specified)
> 3000 | CC(C)c1c(C(=O)Nc2ccccc2)c(-c2cccc(OCCCc3cn(CCOCCOCCOCCNc4ccc5c(c4)C(=O)N(C4CCC(=O)NC4=O)C5=O)nn3)c2)c(-c2ccc(F)cc2)n1CC[C@@H](O)C[C@@H](O)CC(=O)O (stereo partly specified)
> 3000 | CC(C)c1c(C(=O)Nc2ccccc2)c(-c2cccc(OCCCc3cn(CCCOCCCc4cccc5c4CN(C4CCC(=O)NC4=O)C5=O)nn3)c2)c(-c2ccc(F)cc2)n1CC[C@@H](O)C[C@@H](O)CC(=O)O (stereo partly specified)
> 3000 | CC(C)c1c(C(=O)Nc2ccccc2)c(-c2cccc(OCCCCc3cn(CCOCCOCCOCCNc4ccc5c(c4)C(=O)N(C4CCC(=O)NC4=O)C5=O)nn3)c2)c(-c2ccc(F)cc2)n1CC[C@@H](O)C[C@@H](O)CC(=O)O (stereo partly specified)
3000 | CC(C)c1c(C(=O)Nc2ccccc2)c(-c2cccc(OCCCCCc3cn(CCOCCNc4cccc5c4C(=O)N(C4CCC(=O)NC4=O)C5=O)nn3)c2)c(-c2ccc(F)cc2)n1CC[C@@H](O)C[C@@H](O)CC(=O)O (stereo partly specified)
> 3000 | CC(C)c1c(C(=O)Nc2ccccc2)c(-c2cccc(OCCCCc3cn(CCOCCOCCOCCOCCOCCNc4cccc5c4C(=O)N(C4CCC(=O)NC4=O)C5=O)nn3)c2)c(-c2ccc(F)cc2)n1CC[C@@H](O)C[C@@H](O)CC(=O)O (stereo partly specified)
> 3000 | CC(C)c1c(C(=O)Nc2ccccc2)c(-c2cccc(OCCCc3cn(CCCCOCCCc4cccc5c4CN(C4CCC(=O)NC4=O)C5=O)nn3)c2)c(-c2ccc(F)cc2)n1CC[C@@H](O)C[C@@H](O)CC(=O)O (stereo partly specified)
700 | CC(C)c1c(C(=O)Nc2ccccc2)c(-c2cccc(OCCCc3cn(CCCCCCCOCC#Cc4cccc5c4CN(C4CCC(=O)NC4=O)C5=O)nn3)c2)c(-c2ccc(F)cc2)n1CC[C@@H](O)C[C@@H](O)CC(=O)O (stereo partly specified)
> 3000 | CC(C)c1c(C(=O)Nc2ccccc2)c(-c2cccc(OCCCCc3cn(CCOCCNc4cccc5c4C(=O)N(C4CCC(=O)NC4=O)C5=O)nn3)c2)c(-c2ccc(F)cc2)n1CC[C@@H](O)C[C@@H](O)CC(=O)O (stereo partly specified)

DC50 [nM] | Structure (SMILES)
> 3000 | CCN1C(=O)CCC(N2C(=O)c3cccc(NCCOCCOCCOCCOCCn4cc(CCCOc5cccc(-c6c(C(=O)Nc7ccccc7)c(C(C)C)n(CC[C@@H](O)C[C@@H](O)CC(=O)O)c6-c6ccc(F)cc6)c5)nn4)c3C2=O)C1=O (stereo partly specified)
400 | CC(C)c1c(C(=O)Nc2ccccc2)c(-c2cccc(OCCCCc3cn(CCOCCOCCOCCOCCNc4cccc5c4C(=O)N(C4CCC(=O)NC4=O)C5=O)nn3)c2)c(-c2ccc(F)cc2)n1CC[C@@H](O)C[C@@H](O)CC(=O)O (stereo partly specified)
> 3000 | CC(C)c1c(C(=O)Nc2ccccc2)c(-c2cccc(OCCCc3cn(CCOCCOCCOCCNc4cccc5c4C(=O)N(C4CCC(=O)NC4=O)C5=O)nn3)c2)c(-c2ccc(F)cc2)n1CC[C@@H](O)C[C@@H](O)CC(=O)O (stereo partly specified)
> 3000 | CC(C)c1c(C(=O)Nc2ccccc2)c(-c2cccc(OCCCc3cn(CCOCCNc4cccc5c4C(=O)N(C4CCC(=O)NC4=O)C5=O)nn3)c2)c(-c2ccc(F)cc2)n1CC[C@@H](O)C[C@@H](O)CC(=O)O (stereo partly specified)
2300 | CC(C)c1c(C(=O)Nc2ccccc2)c(-c2cccc(OCCCc3cn(CCCCCOCCCc4cccc5c4CN(C4CCC(=O)NC4=O)C5=O)nn3)c2)c(-c2ccc(F)cc2)n1CC[C@@H](O)C[C@@H](O)CC(=O)O (stereo partly specified)
> 3000 | CC(C)c1c(C(=O)Nc2ccccc2)c(-c2cccc(OCCCc3cn(CCOCC#Cc4cccc5c4CN(C4CCC(=O)NC4=O)C5=O)nn3)c2)c(-c2ccc(F)cc2)n1CC[C@@H](O)C[C@@H](O)CC(=O)O (stereo partly specified)
300 | CC(C)c1c(C(=O)Nc2ccccc2)c(-c2cccc(OCCCCCCc3cn(CCCCCCCNc4cccc5c4C(=O)N(C4CCC(=O)NC4=O)C5=O)nn3)c2)c(-c2ccc(F)cc2)n1CC[C@@H](O)C[C@@H](O)CC(=O)O (stereo partly specified)
> 3000 | CC(C)c1c(C(=O)Nc2ccccc2)c(-c2cccc(OCCCCCc3cn(CCOCCOCCOCCOCCNc4ccc5c(c4)C(=O)N(C4CCC(=O)NC4=O)C5=O)nn3)c2)c(-c2ccc(F)cc2)n1CC[C@@H](O)C[C@@H](O)CC(=O)O (stereo partly specified)
600 | CC(C)c1c(C(=O)Nc2ccccc2)c(-c2cccc(OCCCCCc3cn(CCOCCOCCOCCOCCOCCNc4cccc5c4C(=O)N(C4CCC(=O)NC4=O)C5=O)nn3)c2)c(-c2ccc(F)cc2)n1CC[C@@H](O)C[C@@H](O)CC(=O)O (stereo partly specified)
> 3000 | CC(C)c1c(C(=O)Nc2ccccc2)c(-c2cccc(OCCCCc3cn(CCOCCOCCNc4cccc5c4C(=O)N(C4CCC(=O)NC4=O)C5=O)nn3)c2)c(-c2ccc(F)cc2)n1CC[C@@H](O)C[C@@H](O)CC(=O)O (stereo partly specified)
> 3000 | CC(C)c1c(C(=O)Nc2ccccc2)c(-c2cccc(OCCCCc3cn(CCOCCOCCOCCOCCNc4ccc5c(c4)C(=O)N(C4CCC(=O)NC4=O)C5=O)nn3)c2)c(-c2ccc(F)cc2)n1CC[C@@H](O)C[C@@H](O)CC(=O)O (stereo partly specified)
> 3000 | CC(C)c1c(C(=O)Nc2ccccc2)c(-c2cccc(OCCCc3cn(CCOCCOCCNc4cccc5c4C(=O)N(C4CCC(=O)NC4=O)C5=O)nn3)c2)c(-c2ccc(F)cc2)n1CC[C@@H](O)C[C@@H](O)CC(=O)O (stereo partly specified)
1800 | CC(C)c1c(C(=O)Nc2ccccc2)c(-c2cccc(OCCCCCc3cn(CCOCCOCCOCCNc4cccc5c4C(=O)N(C4CCC(=O)NC4=O)C5=O)nn3)c2)c(-c2ccc(F)cc2)n1CC[C@@H](O)C[C@@H](O)CC(=O)O (stereo partly specified)
500 | CC(C)c1c(C(=O)Nc2ccccc2)c(-c2cccc(OCCCCCCCc3cn(CCCCCCCNc4cccc5c4C(=O)N(C4CCC(=O)NC4=O)C5=O)nn3)c2)c(-c2ccc(F)cc2)n1CC[C@@H](O)C[C@@H](O)CC(=O)O (stereo partly specified)
500 | CC(C)c1c(C(=O)Nc2ccccc2)c(-c2cccc(OCCCCCc3cn(CCOCCOCCOCCOCCNc4cccc5c4C(=O)N(C4CCC(=O)NC4=O)C5=O)nn3)c2)c(-c2ccc(F)cc2)n1CC[C@@H](O)C[C@@H](O)CC(=O)O (stereo partly specified)
